Test system: MS2 coat protein
Test: apparent Kd, MS2 coat protein; higher = weaker binding; RNA-MaP array; FMN 200 µM where present
Outline: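 Designs were transcribed by stalled E. coli RNA polymerase on Illumina sequencing-chip clusters. They were titrated with SNAP-549-labelled MS2 coat protein from 0.7 or 1.5 nM, doubling to 3 µM, in 100 mM Tris-HCl pH 7.5, 80 mM KCl, 4 mM MgCl2, BSA, DTT, yeast tRNA and Tween-20, without and then with constant ligand. The apparent Kd is the median of filtered per-cluster fits after normalisation of green signal to red-channel RNA signal and control-cluster median Fmax.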

[1] = designed as: OFF switch for flavin mononucleotide, no ligand
[2] = ligand present: flavin mononucleotide, designed as: OFF switch for flavin mononucleotide
[3] = designed as: ON switch for flavin mononucleotide, no ligand
[4] = ligand present: flavin mononucleotide, designed as: ON switch for flavin mononucleotide

| Sequence | apparent Kd [1] | apparent Kd [2] | apparent Kd [3] | apparent Kd [4] |
| --- | --- | --- | --- | --- |
| GUCUUGUUAGGAUAUCUUACUUUUGCAUCAUAGUAACCAUUGGAGAAGGGACAUGAGGAUCACCCAUGUUUGGU | 34.6 nM | 30 nM |  |  |
| UUCAUGUUGCGAGGAUAUCGUGUUAACAUGAGGAUCACCCAUGUAUAGGUUUAUUAAUUAGUUUUCGAGAAGGCGCUUUUAGUA |  |  | 215 nM | 158 nM |
| GCCAUCGCAUGAGGAUAUGCUCCCGUUUCGGGAGCAGAAGGCAUGUCAUAAGACAUGAGGAUCACCCAUGUAGAUAAGAUGGCA |  |  | 310 nM | 11.4 nM |
| GGCGAACAGGCUAACAUGAGGAUCACCCAUGUGGACUCAUGGUAGGAUAUGCUGUACUUUGUACAGCAGAAGGGCCGGUGAGCC |  |  | 54.4 nM | 315 nM |
| AAAUUUAACGAAGGAUAUGCUGACAUGAGGAUCACCCAUGUGUGCCUUGUGUUGCUGAAACGGGAGCAGAAGGUCGUAUACAUA | 694 nM | 1180 nM |  |  |
| GAAUAUUCGUUGAACAUGAGGAUCACCCAUGUAACUUGACAUGAGGAUAUGGAUUCUAAUUGGAUCCAGAAGGCAUGAAUAUUC |  |  | 75.3 nM | 26.9 nM |
| GAAUAUUCGUGGUACAUGAGGAUCACCCAUGUGUCUUUACAUGAGGAUAUGGAUUCUAAUUGGAUCCAGAAGGCAUGAAUAUUC |  |  | 75.5 nM | 31.2 nM |
| UUUUUUGUUGUGAGGAUAUCGUAGUUAUUUUGUUACGAGAAGGCACAUGAGGAUCACCCAUGUUUUUUGAUGUU | 23.8 nM | 82.6 nM |  |  |
| AAGAUGCGGAUAGGAUAUGGAAAUUAAUAAAGACCAGAAGGAUUGGUCACACAACAUGAGGAUCACCCAUGUGUGUGUUGUGAA | 13.6 nM | 10.6 nM |  |  |
| GAGGACUGUAAAUUAACUCAAAUACAUGAGGAUCACCCAUGUAAGGAUAUCGUCAGGAAUACUGACGAGAAGGUACAUCAGUCC | 14.4 nM | 20 nM |  |  |
| CACGGAUAGUAGAAGGGUGACAUGAGGAUCACCCAUGUACUUAUGUAGGUAUUACUAUAUAAUUCACAGGAUAUACUAUCCGUG |  |  | 794 nM | 90.3 nM |
| CAAAGGUGAGGAUAUGCAUAACUAUGACGAAAGUCAUAAACACAUGAGGAUCACCCAUGUAGAAGGCGCCACAA | 63.6 nM | 47.8 nM |  |  |
| ACCAUUUACUAAUUAUCUAUACAUGAGGAUCACCCAUGUUAAGAGGAUAUCAUCGUGAAACGCGAUGAGAAGGCUUAGCAUUCG | 55.2 nM | 172 nM |  |  |
| GAUUGAAAAGGAUAUACAUGAGGAUCACCCAUGUGCUUCAGCUAGGAGACUAGCAUUGGUAGAAGGUUUUAAUC | 22.2 nM | 43.9 nM |  |  |
| CCAUGUUAGCAGGAUAUGCCAUUAUUCCUUUACGCAGAAGGGCUUACAUGAGGAUCACCCAUGUAACAUUUCAU | 13.4 nM | 29.5 nM |  |  |
| UGGGUCACAGGAUAUACAUGAGGAUCACCCAUGUCGUAUUUCGUGGCGGAGAGCUCGAGUAGAAGGGUGCAUCC | 119 nM | 87.4 nM |  |  |
| AUGCUUUUUGUAGGAUAUACAUUUUGUACGUAUGUAGAAGGACAUGAGGAUCACCCAUGUAAAUUAUUAUUAAAUAUCAUACUU | 45.8 nM | 31.8 nM |  |  |
| AAUUAGUAAGAAUCACAUGAGGAUCACCCAUGUUUACGGAUGCAGGAUAUGUGGGAUAUUACUUAACAGAAGGGCAAUAACUUU |  |  | 104 nM | 44.2 nM |
| CUUAGACAUGAGGAUCACCCAUGUGAGGAUAUGAUGCGAUCGUCGAAAGACGAUAGCAUCAGAAGGUACAAAUG | 86 nM | 67 nM |  |  |
| GCGCAAGCAUGAGGAUAUGUAUUAAAUAAUAAUACAGAAGGCAUGUCAAAUGACAUGAGGAUCACCCAUGUUGGCAAACUGCGC |  |  | 46.4 nM | 13 nM |
| GUAGCAACAUGAGGAUCACCCAUGUAGGAUAUCGCUAUUGUAAUCAUGAAACAUGAUUACAAUAGCGAGAAGGACAUAUGCUAU | 7 nM | 10.3 nM |  |  |
| GGUGGACAUGAGGAUCACCCAUGUGAGGAUAUCGGCUGGCUACUGGCUGACGGCUGCUCGAGAAGGCGCAUUGU | 40 nM | 73.6 nM |  |  |
| ACAUGAGGAUCACCCAUGUUAUCUGGGACUUCAAUUAUUUCUAGAAGGCUGUUUACUUGUUAGUCAGAGGAUAUAGAAUUAAAU | 31.1 nM | 32.3 nM |  |  |
| AUCAGCUCGUCAGGAUAUACGUCACUGCGUCAGCAGUGUGGUAAGAUCACAUGAGGAUCACCCAUGUAGAAGGGAGGAGCUGAU | 15 nM | 438 nM |  |  |
| CCACGAGACUAAGGAUAUGGAGUGUCAACAUAAAACAUGAGGAUCACCCAUGUAAAGAGUACGAUUCAGAAGGUAGAGACGUGG |  |  | 38.3 nM | 23.7 nM |
| UUUACAUGAGGAUCACCCAUGUUUAGAAAGAUUAAUUUAAGUGAGGAUAUACAUAAUAAUAAAUUGUAGAAGGCACUGGGUACA |  |  | 19.3 nM | 20.6 nM |
| AGAUCCGCAGGAUAUGUCAAUUUACACAUGAGGAUCACCCAUGUGCCUUGUGUCAGCUUGAUAGAAGGGCGGACUA | 330 nM | 575 nM |  |  |
| GACUGACAUGAGGAUCACCCAUGUAUUCGAGCAUGAGGAUAUAUGACACGUCAUCGGCGGAUAGAAGGCAUGGUUG |  |  | 124 nM | 185 nM |

| Sequence | apparent Kd [1] | apparent Kd [2] | apparent Kd [3] | apparent Kd [4] |
| --- | --- | --- | --- | --- |
| AGUGUCAUCGAGAAGGCCUCAACAUGAGGAUCACCCAUGUUGCAAAAUGGGAGGAUAUCGAAAAAACAGCUACGUUUCGUAGCA |  |  | 22.6 nM | 5.17 nM |
| GGAAAACAUGAGGAUCACCCAUGUGAGGAUAUCGAUGUCCAAAGGAAAGUGCGGGACUCGAGAAGGCACUUGGA | 45.4 nM | 39 nM |  |  |
| CAUAUACAGGGAGGAUAUAACAUGAGGAUCACCCAUGUGCAAUGCUCAAUGUUAGAAGGCCCAAUAGAAUCGCAAAAGGCAUCC | 89.8 nM | 272 nM |  |  |
| AUCAGCUUGUCAGGAUAUGCAUGUCAACGAAAGUUGACAAUCUUAAUAACAUGAGGAUCACCCAUGUAGAAGGGACGAGCUGAU | 17.1 nM | 19.3 nM |  |  |
| GAUCUCGUCUAGAAGGUGUAAUAUAUAGUAGUACAAGGAUAUAGACAUGAGGAUCACCCAUGUCGUGCCUGGGCUCAUCUUAAA | 5.92 nM | 7.64 nM |  |  |
| GGUUGGCGAGGAUAUACAUGAGGAUCACCCAUGUGGUCCUGUGGCUGAUCUUGCCUUUGUAGAAGGCGCGGGUC | 49.4 nM | 45.3 nM |  |  |
| GUGCACACUCGAGGAUAUCGGAGAGGACUCCUUCGAGAAGGCGAUUCGUGCCGUGUUAUUCUGGACAUGAGGAUCACCCAUGUG |  |  | 126 nM | 38.2 nM |
| GUGGUCAGACAUGAGGAUCACCCAUGUGGAAUAAAUAAGGUUUAGGAUAUGGAAUAUAGGAUAUACCAGAAGGAAGGGUUGGUG |  |  | 125 nM | 135 nM |
| GUGGUAUUCGUAGGAUAUCCGUCGCCACCGUGUGGAGAAGGACGAACAUGAGGAUCACCCAUGUAUCAUGGUGUGGACGCUGUC | 92.1 nM | 86.6 nM |  |  |
| GACUCGAAUGUAGGAUAUGCUGAGGAUAACUCAGCAGAAGGACAUGAGGAUCACCCAUGUCAAUGAGUGAAUAAUAAACGAGUC | 29 nM | 245 nM |  |  |
| ACGAAGAAACAGAAGGGUAAAUUAGUUAAUUAUUAUUUGGUUAUGCACUACAGGAUAUGUAUAACAUGAGGAUCACCCAUGUAC |  |  | 87.2 nM | 53.5 nM |
| GCGUACAUAUCAGGAUAUCAUUGAAUGGAUUAACUCAGUGAAUACAUGAGGAUCACCCAUGUGCUUGAGAAGGGAUUACUACGC | 14.7 nM | 69.9 nM |  |  |
| ACUUGUAAGCAGAAGGCAGUCAUUAUAUUCGUCAUGUAGACAUGAGGAUCACCCAUGUAUAGUACUGAGGAUAUGCAUCGAUAG | 7.84 nM | 12.9 nM |  |  |
| AAAUUUAACGAAGGAUAUGCUGACAUGAGGAUCACCCAUGUGUGCUUUGUGUUGCUGAAAUUGGAGCAGAAGGUCGUAUACAUA | 101 nM | 148 nM |  |  |
| AGCACGAAAGUGCAACGAUGUACGAGAAGGACAUGAGGAUCACCCAUGUAGGAGUAACUCCAAAUGUAGGAUAUCGUACAUCGA | 568 nM | 79 nM |  |  |
| GACUGUCUAGGAUAUGCGACGUUUUACAUGAGGAUCACCCAUGUUGUCUGCGUGUGUGUGGCAGAAGGAGACAAAC | 13 nM | 19.9 nM |  |  |
| UUGGUAUCUGCAGGAUAUUGUAUUUUAAUACUUCAAGAAGGGCAUUACAUGAGGAUCACCCAUGUUUACAUGGUCAUAUUAGUU | 26.1 nM | 20.8 nM |  |  |
| AGUCGGCAUGAGAAGGGUUACAUGAGGAUCACCCAUGUGAUCAAAUCGUUAACAGGAUAUCAGGCGUCGGGCUUUGCCCGGAGG | 16.4 nM | 106 nM |  |  |
| ACAUGAGGAUCACCCAUGUGUGCAUAGGAUAUUGAGGAUUUGGGAUGUUUUUUUGGAUUUGCCCACAAGAAGGAUGAAAGUGUU |  |  | 12.8 nM | 11.3 nM |
| UAUAUGUCAGGAUAUUAGUUGAGGUGGAAUUUAGCCUCUGCUGAGAAGGGACAUGAGGAUCACCCAUGUUCCUC | 21.9 nM | 200 nM |  |  |
| ACUCUACAUGAGGAUCACCCAUGUUGAGCCCAUCAAGGAUAUGGGUCUUAAUCGCGGGUGCCAGAAGGUGAUGGUU |  |  | 91 nM | 109 nM |
| UUCCGGGUGCAGAAGGGAUAGGCCUAUUUUCGUGGUAUCCAAACCUUACAUGAGGAUCACCCAUGUCAGGAUAUGCCCACGGAA | 4.93 nM | 4.72 nM |  |  |
| CUGAUGUUAGGAUAUCAGGUCGCGCGCGAAGGCGCGCAGCAUGAGAAGGAACAUGAGGAUCACCCAUGUGACGA | 22.4 nM | 60.5 nM |  |  |
| UCGAUCGGAGGAUAUACUAAUACAACUACUGAAGUGUCAAAACAUGAGGAUCACCCAUGUAGAAGGCCGAUAUA | 21.8 nM | 24.3 nM |  |  |
| AAUAGUAUUGUAGGAUAUGUUAUUUUCUAACAUGAGGAUCACCCAUGUAAUAUAGGGUUGUUUCUACAGAAGGACAAUUUAUUA |  |  | 509 nM | 387 nM |
| GUGCACAUUCGAGGAUAUCGGAGAGAGAUCGUUCGAGAAGGCGAUUCAUGAUGUAUUAUCCUGGACAUGAGGAUCACCCAUGUG |  |  | 105 nM | 89.3 nM |
| GUCAGCUCGUGAGGAUAUACAACACUGCUUCGGCAGUGUAUUAAGAGCACAUGAGGAUCACCCAUGUAGAAGGCACGAGCUGAU | 5.58 nM | 7.61 nM |  |  |
